# Compound activity deposited in PubChem by several laboratories.
# A selection: hits, their analogues and other compounds. The true share with any hit is near 1.8%.
# procasp3 activ = activators of human procaspase-3 | P42574 | recombinant procaspase-3 D3A, Ac-DEVD-pNA absorbance 405 nm | activation, % at 8.5 µM | 330,000 compounds, 0.11% hits | AID 463141;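 active = activation above the mean of all tested compounds plus 3 SD, cut at about 21% in these data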;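 also: 0% = DMSO alone and 100% = DMSO wells spiked with extra 5 µM PC-3 D3A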
#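 Assay system – Procaspase-3 D3A mutant, all three cleavage aspartates alanine · Controls – DMSO-only low control, 5 µM PC-3 D3A high control · Schedule – 1 h compound preincubation, 2 h substrate hydrolysis at 25 °C · Signal – 405 nm absorbance of p-nitroaniline, reads at 0 and 120 min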
# proCasp7 act = counter-screen: procaspase-7 (human) activation; P55210; recombinant procaspase-7, Ac-DEVD-pNA absorbance 405 nm; D23A/D198A/D206A triple mutant, cannot self-cleave; scale: DMSO 0, 5 µM enzyme 100; activation, % at 8.5 µM; 330,000 compounds, 0.093% hits; AID 463210;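 active = percent activation above the screen-wide mean plus 3 SD, cut at about 25% in these data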
# Target sequence (P55210 whole entry D23A/D198A/D206A): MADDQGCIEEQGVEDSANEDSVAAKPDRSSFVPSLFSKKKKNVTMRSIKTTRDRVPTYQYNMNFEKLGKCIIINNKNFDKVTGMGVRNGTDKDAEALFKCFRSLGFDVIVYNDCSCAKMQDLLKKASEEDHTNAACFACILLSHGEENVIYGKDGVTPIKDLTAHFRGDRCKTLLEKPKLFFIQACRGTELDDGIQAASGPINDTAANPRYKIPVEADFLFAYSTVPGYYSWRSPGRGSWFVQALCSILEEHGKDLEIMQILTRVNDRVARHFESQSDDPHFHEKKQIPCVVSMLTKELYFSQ
#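 Replicates: singlicate. Assay system: Procaspase-7 triple mutant (PC-7 D3A). Signal: 405 nm absorbance of p-nitroaniline. Times: 1 h preincubation, 2 h reaction. Buffer or medium: Zinc-free HEPES pH 7.4 with 300 mM NaCl, 0.01% Triton X-100. Also added: DEVD-pNA substrate. Benchmarks: DMSO wells as 0%, DMSO with 5 µM added PC-7 as 100%.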
# ZTA DNA inh = ZTA (EBV) inhibition in EBNA-1 counter-screen; P03206; ZTA-DNA binding, fluorescence polarization; inhibition, % at 11 µM; 320,000 compounds, 0.15% hits; in the data active = inhibition above about 33%
# GSTO1 counter = counter-screen for RBBP9 inhibitors: inhibitors of human GSTO1 | P78417 | recombinant GSTO1, activity-based probe fluorescence polarization | 300,000 compounds, 1.1% hits | inhibition, % at 5.96 µM | AID 1974;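 active = inhibition above the campaign mean inhibition plus 3 SD, cut at about 35% in these data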;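 also: 0% = GSTO1-1 with DMSO and 100% = wells lacking GSTO1-1 enzyme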
# Target sequence (P78417 whole entry, looked up): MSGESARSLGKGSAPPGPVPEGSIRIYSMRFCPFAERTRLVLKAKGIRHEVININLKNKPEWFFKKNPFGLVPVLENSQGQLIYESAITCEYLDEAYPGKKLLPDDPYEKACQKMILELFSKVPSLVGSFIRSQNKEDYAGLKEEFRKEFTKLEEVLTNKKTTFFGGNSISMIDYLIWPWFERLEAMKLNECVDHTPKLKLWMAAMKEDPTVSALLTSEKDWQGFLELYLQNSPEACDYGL
# EBNA-1 inh = blocks EBNA-1 binding to DNA; EBNA-1 DNA binding, fluorescence polarization; inhibition, % at 14.8 µM; 300,000 compounds, 0.34% hits; AID 1950; in the data active = inhibition above about 28%
# Apaf1 inhib = inhibitors of human Apaf-1 apoptosome; O14727; reconstituted apoptosome caspase-3 activity, DEVD-Rh110 fluorescence; inhibition, % at 20 µM; 330,000 compounds, 0.71% hits; active = inhibition of at least 40% at 20 µM;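 also: plate controls were DMSO wells for no effect and DEVD-CHO caspase inhibitor wells for full effect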
#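 Material: reconstituted apoptosome with Apaf-1, cytochrome c, caspase-9, procaspase-3, dATP. Technique: Rh110 fluorescence intensity. Buffer or medium: pH 7.5 Hepes buffer with CHAPS, BSA, DTT. Times: 30 min plus 50 min, RT.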
# PC3 dual counter = counter-screen: procaspase-3 (human) activation | shares compounds with proCasp7 act | recombinant PC-3 D3A, Ac-DEVD-pNA absorbance 405 nm; aspartates 9, 28, 175 changed to alanine; 100% = enzyme control | activation, % at 8.5 µM | 290 tested, under 10 active;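 active = mean percent activation across triplicates above a set limit taken from the earlier primary procaspase-3 screen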;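 also: 0% = DMSO wells and 100% = DMSO wells with 5 µM added PC-3 D3A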
# Procasp7 act = confirmation of dual procaspase activators: human procaspase-7 activation | shares compounds with proCasp7 act | recombinant procaspase-7, Ac-DEVD-pNA absorbance 405 nm; D23A/D198A/D206A mutant that cannot self-cleave | activation, % at 8.5 µM | 290 tested, under 10 active | AID 493115;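 active = mean activation above a set limit carried over from the earlier primary screen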;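 also: 0% = DMSO only and 100% = DMSO with added 5 µM PC-7 enzyme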
# * marks the source's active call; other numbers are inactive results; . = no result shown.
SMILES,procasp3 activ,proCasp7 act,ZTA DNA inh,GSTO1 counter,EBNA-1 inh,Apaf1 inhib,PC3 dual counter,Procasp7 act
O=C1[C@H]2C(c3ccccc3)=NN(c3ccccc3)[C@H]2C(=O)N1c1ccccc1,31.8*,39.9*,7.1,11.5,-5.8,-0.5,-30.6,-36.0
CC1CCCC(NC(=O)CSc2ncccn2)C1C (configuration not stated),-1.7,-10.6,2.8,.,.,9.2,.,.
COc1cccc(NC(=O)c2ccnc(N3CCC(C(=O)NCc4cc(OC)ccc4OC)CC3)c2)c1,3.5,33.5*,-8.1,-11.5,-5.7,9.7,5.9,9.0
Cc1cc(C)c(S(=O)(=O)Nc2ccc(-c3cn4ccccc4n3)cc2)c(C)c1,2.7,-6.8,-15.8,-1.1,1.2,8.2,.,.
COc1ccc(N=Cc2c(O)c3ccccc3oc2=O)cc1,8.9,11.5,-6.7,-1.7,-7.7,-1.8,.,.
CCOc1ccccc1N=Cc1c(O)c2ccccc2oc1=O,20.5,34.7*,14.7,4.7,-1.1,-1.5,-30.0,-34.4
O=C(Nc1cccc(O)c1)c1cccc(S(=O)(=O)N2CCCC2)c1,-6.9,25.7*,30.8,4.3,8.1,3.1,1.0,0.8
C=CCSc1nnc(-c2cccc3ccccc23)o1,-0.1,-5.2,.,.,.,-1.7,.,.
O=C1Cc2cc(S(=O)(=O)Nc3ccc(N4CCOCC4)cc3)ccc2N1,-1.1,7.2,.,.,.,1.6,.,.
O=C(N/N=C/c1c[nH]c2ccccc12)c1cc(-c2ccc3ccccc3c2)n[nH]1,9.3,30.6*,0.8,-75.8,-4.8,18.6,2.9,-1.2
Nc1c(S(=O)(=O)c2cccs2)c2nc3ccccc3nc2n1Cc1cccs1,81.6*,77.7*,-15.3,0.8,1.4,19.2,-11.1,-21.4
Cc1ccc(Cn2cccc(-c3nc4ccccc4s3)c2=O)cc1,11.4,43.2*,5.5,6.8,20.9,6.9,-29.5,-34.4
C=CCSc1nnc(-c2cc3c(s2)-c2ccccc2CC3)o1,18.1,27.7*,-15.1,1.6,-11.4,19.4,-28.9,-27.3
COc1ccc2c(-c3ccc(S(N)(=O)=O)cc3)c(-c3ccc(S(C)(=O)=O)cc3)sc2c1,23.2*,43.7*,.,.,.,3.7,-27.9,-37.7
CCC(Sc1nc2ccncc2[nH]1)C(=O)Nc1ccc(C)c(Cl)c1 (configuration not stated),9.2,3.4,10.4,-12.8,-9.0,3.9,.,.
Cc1cccc(-c2cc3nc(-c4ccccc4)cc(N4CCC5(CC4)OCCO5)n3n2)c1,16.6,30.3*,-8.4,7.4,-4.9,11.3,-27.9,-34.2
O=C(c1ccco1)c1cc2c(ccc3ccccc32)oc1=O,8.8,26.1*,8.3,4.9,-9.7,8.6,-6.7,-8.4
COCCN(CC(=O)Nc1cccc(C)c1C)C(=O)Cc1ccsc1,-4.8,10.6,.,.,.,-1.2,.,.
COc1ccc(NC(=O)COC(=O)C2CC(=O)N(CCc3ccc(OC)c(OC)c3)C2)cc1Cl (configuration not stated),-4.0,9.5,3.6,.,.,-6.4,.,.
COc1ccc(Cl)cc1N=Cc1c(O)c2ccccc2oc1=O,19.3,41.7*,-4.2,-1.3,-0.1,-0.1,-5.1,-4.3
CCc1noc(C)c1C(=O)N1CCN(S(=O)(=O)c2ccc(Cl)cc2)CC1,-1.3,-5.3,1.2,.,.,-8.3,.,.
Cc1ccccc1/C=N/NC(=O)c1ccc(-n2cnnn2)cc1,-7.1,9.6,-4.0,.,.,-10.9,.,.
CCc1cc2c3c(c(=O)oc2cc1O)CCCC3,27.9*,26.0*,-0.4,-4.7,1.7,1.7,-28.8,-36.2
COc1ccc(CNC(=O)C2CCN(c3cc(C(=O)Nc4cccc(OC)c4)ccn3)CC2)cc1,6.1,52.9*,-13.3,-1.0,-10.8,18.4,0.2,3.6
Cc1cccc(S(=O)(=O)Nc2ccc(-c3nc4ccc(C)cc4s3)cc2)c1,23.4*,43.4*,-2.6,-2.2,-7.2,28.0,-27.0,-32.4
SMILES,procasp3 activ,proCasp7 act,ZTA DNA inh,GSTO1 counter,EBNA-1 inh,Apaf1 inhib,PC3 dual counter,Procasp7 act
CCOC(=O)Cc1nc2ccccc2[nH]1,20.6,78.5*,1.1,-0.2,11.4,-4.0,2.9,-0.8
CC(=O)c1cc2c(ccc3ccccc32)oc1=O,.,.,.,.,.,-6.8,.,.
Fc1cccc(-c2cc3nc(-c4ccccc4)cc(N4CCC5(CC4)OCCO5)n3n2)c1,21.6*,29.9*,9.2,-6.0,-1.9,-4.4,-26.3,-27.9
O=C(OCC(=O)N1CCN(C(=O)c2ccco2)CC1)c1cc(F)c(F)cc1Cl,1.6,4.8,.,.,.,6.9,.,.
O=C(COC(=O)C1CC1)NCc1ccc(Cl)cc1Cl,4.3,-8.1,.,.,.,2.8,.,.
O=C(Nc1cccc(C(F)(F)F)c1)c1cc[n+]([O-])cc1,2.3,-0.1,-3.4,-2.0,-4.8,10.8,.,.
CCC(C)NC(=O)CSc1ccc(NC(C)=O)cc1 (configuration not stated),-3.7,39.1*,6.8,12.3,-5.3,9.6,1.8,6.9
CCn1nc(NC(=O)c2ccccc2)c2cc3cccc(C)c3nc21,53.4*,49.8*,1.1,-8.7,1.3,4.4,-29.1,-35.3
CC(C)c1ccc(N=Cc2c(O)c3ccccc3oc2=O)cc1,21.8*,29.8*,-4.2,-6.0,-8.0,-17.0,-28.7,-34.1
COC(=O)C1=C(C)NC(C)=C(C(=O)OC)C1C(=O)OCCN1C(=O)c2ccccc2C1=O,-13.0,44.4*,-6.5,12.5,-8.0,-9.0,1.6,-0.1
Cc1cccc(COc2ccccc2C(=O)N(C)CC(=O)Nc2cccc(F)c2)c1,0.5,7.9,5.8,.,.,29.6,.,.
Clc1cccc(C2Nc3cccc4cccc(c34)N2)c1,-3.7,-9.5,2.1,32.3,-14.1,0.8,.,.
O=c1c(-c2nc3ccccc3s2)cccn1Cc1ccccc1,6.4,56.0*,6.2,3.4,2.4,17.1,-29.2,-35.1
Cc1ccc(C)c(NC(=O)C(Sc2ncnc3ccccc23)c2ccccc2)c1 (configuration not stated),1.6,9.3,-4.7,0.7,-7.3,5.2,.,.
O=C(Nc1ccc(Cl)c(S(=O)(=O)N2CCCCC2)c1)c1cccnc1,2.5,-7.4,-12.3,.,.,-0.3,.,.
COc1ccc(-c2nc(SC(C)C(=O)NC3CC3)n[nH]2)cc1 (configuration not stated),.,.,.,.,.,1.1,.,.
O=C(Nc1ccc(S(=O)(=O)N2CCCCC2)cc1)c1ccco1,-4.1,-4.8,-7.2,0.5,0.5,-2.7,.,.
CC(C)CN1C(=O)C(=O)N(CC(=O)NC(C)CCc2ccccc2)C1=O (configuration not stated),.,.,.,.,.,5.4,.,.
